Experiment [1] is described as follows: Her2 expression decrease, cell viability multiplex – SKBR3 breast tumor cells, AlphaScreen, ATP viability, primary screen (AID 461;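 active = Her2 level under about 52% in both replicate screens, with viability over 70% of control, limit read from the data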;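 as to Her2 level: lower value means less Her2 protein in the cells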;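 as to viability: percent of carrier control wells set as 100% viability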). The settings on record: SKBR3 Her2 protein level, 18-24 h, measured here: SKBR3 viability, ATP luminescence, at 10 µM.
Experiment [2] addresses Receptor tyrosine-protein kinase erbB-2 (Homo sapiens) (UniProt P04626). The experiment is described as above. The following applies: 18-24 h, at 10 µM, stronger effect = lower value.
Experiment [3] is described as follows: reduced viability of SK-BR-3 breast cancer cells – cell-based, 24 h, human, pilot screen (AID 572;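 active = viability at or below 10% of carrier control in both of two separate runs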;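 also: compound exposure lasted between 18 and 24 h rather than exactly 24 h; 100% = carrier-treated control wells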). The settings on record: SK-BR-3 viability, CellTiter-Glo luminescence, at 10 µM, stronger effect = lower value.
Experiment [4] is described as follows: HUVEC growth inhibition – cell-based, human, primary screen (AID 575;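 active = viability at or below 30% in both replicate assays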;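 also: 100% = median of untreated cell wells with 0.1% DMSO on each plate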). The settings on record: HUVEC proliferation, CellTiter-Glo luminescence, 72 h; at 10 µM; stronger effect = lower value. The essentials:
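Test system – primary HUVEC, no more than 12 passages · Dosing – one dose, 10 µM final, 0.1% DMSO · Times – 72 h treatment at 37 °C · Measured by – ATP-based CellTiter-Glo luminescent read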

Experiment [5] in a line: H69AR cell proliferation blockers – human, duplicate replicates, primary screen (AID 580;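 active = viability at or under a set limit in both replicates, limit being median viability minus 3 SD, cut at about 48% in these data, passing the limit was not always enough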;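 also: 100% = mean luminescence of untreated wells and 0% = no signal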). The following applies: H69AR lung tumor cells viability, ATP luminescence, 72 h; at 10 µM; stronger effect = lower value.
A short description of experiment [6]: MRP1 drug-resistance reversers in H69AR cells – cell-based, doxorubicin co-treatment, pilot screen (AID 601;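 active = viability loss from added drug above about 55%, and viability with drug at most 40%, in both replicates, limit read from the data, passing the limit was not always enough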). The following applies: CellTiter-Glo, 72 h, at 10 µM; for differential viability (reversal): stronger effect = higher value.
Experiment [7] in a line: yeast transport mutant growth inhibition pilot in 384-well plates, post-Golgi transport modulator project (AID 636; in the data active = inhibition above about 31%). The settings on record: absorbance 615 nm, about 18 h, stronger effect = higher value.
Experiment [8] is described as follows: growth suppression of yeast trafficking mutant, preliminary HTS, modulators of trafficking downstream of Golgi apparatus project, 1536-format plate, OD 615 nm (AID 637). The settings on record: yeast transport mutant growth, absorbance 615 nm, 18 h; stronger effect = higher value.
Setting [9] is: H69AR cells + 2 uM doxorubicin, measured here: viability with 2 uM doxorubicin, stronger effect = lower value.
Setting [10] is: H69AR cells, compound alone cytotoxicity.

Molecules are shown by their SMILES. The source made the active and inactive calls. Rule as the data show it, unless noted: active = inhibition above about 30%; inactive = the rest.

Chain of Receptor tyrosine-protein kinase erbB-2 (Homo sapiens) (P04626 whole entry, looked up): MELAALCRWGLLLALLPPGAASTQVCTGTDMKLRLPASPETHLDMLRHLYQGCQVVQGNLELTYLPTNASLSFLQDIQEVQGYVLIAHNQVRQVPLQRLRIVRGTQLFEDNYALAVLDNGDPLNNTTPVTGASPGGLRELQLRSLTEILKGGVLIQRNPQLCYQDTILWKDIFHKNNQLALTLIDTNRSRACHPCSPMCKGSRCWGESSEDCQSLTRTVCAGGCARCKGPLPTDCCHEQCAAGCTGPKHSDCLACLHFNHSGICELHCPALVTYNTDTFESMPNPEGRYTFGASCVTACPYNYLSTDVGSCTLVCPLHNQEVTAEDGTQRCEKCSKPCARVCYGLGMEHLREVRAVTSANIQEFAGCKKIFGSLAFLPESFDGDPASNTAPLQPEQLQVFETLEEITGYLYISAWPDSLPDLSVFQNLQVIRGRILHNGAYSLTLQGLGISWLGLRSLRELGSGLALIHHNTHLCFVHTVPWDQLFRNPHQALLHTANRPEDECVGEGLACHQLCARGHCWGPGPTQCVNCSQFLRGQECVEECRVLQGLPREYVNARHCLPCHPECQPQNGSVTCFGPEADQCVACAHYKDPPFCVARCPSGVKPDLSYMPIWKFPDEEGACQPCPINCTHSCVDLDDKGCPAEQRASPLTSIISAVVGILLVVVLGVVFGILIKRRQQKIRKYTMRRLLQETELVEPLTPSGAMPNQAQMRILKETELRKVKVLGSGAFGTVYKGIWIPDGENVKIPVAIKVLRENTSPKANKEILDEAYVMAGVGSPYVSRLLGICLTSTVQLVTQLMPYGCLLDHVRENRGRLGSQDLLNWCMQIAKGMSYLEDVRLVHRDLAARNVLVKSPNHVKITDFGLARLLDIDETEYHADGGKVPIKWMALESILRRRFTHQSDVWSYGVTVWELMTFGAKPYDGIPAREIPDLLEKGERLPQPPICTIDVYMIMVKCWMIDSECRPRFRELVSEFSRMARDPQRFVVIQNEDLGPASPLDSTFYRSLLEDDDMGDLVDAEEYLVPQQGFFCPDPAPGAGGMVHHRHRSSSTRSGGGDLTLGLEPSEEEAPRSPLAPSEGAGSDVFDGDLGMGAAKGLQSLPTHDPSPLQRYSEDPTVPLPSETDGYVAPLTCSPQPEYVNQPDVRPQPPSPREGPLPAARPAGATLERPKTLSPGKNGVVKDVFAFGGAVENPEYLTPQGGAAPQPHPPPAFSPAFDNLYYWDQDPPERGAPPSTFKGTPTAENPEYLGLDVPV

As for `CCCn1c(NCc2ccc3c(c2)OCO3)nc2ccccc21`, the viability in experiment [1] is 94%; in experiment [3], 94% (inactive); in experiment [4], 80.1% (inactive); in experiment [5] it was 97.2% (inactive); in experiment [6] (setting [9]) it was 84.9%; in experiment [6] (setting [10]), 97.2%. The Her2 level in experiment [2] was 85% (inactive). Further, the differential viability (reversal) in experiment [6] (H69AR cells + 2 uM doxorubicin) was 12.3% (inactive). In addition, the inhibition in experiment [7] was -5.6% (inactive); in experiment [8], -1.13% (inactive).
With `O=C(Nc1nccs1)NC(C(F)(F)F)C(F)(F)F`, the viability in experiment [1] was 104%; in experiment [3] it was 104% (inactive); in experiment [4], 93% (inactive); in experiment [5], 95.1% (inactive); in experiment [6] (setting [9]), 95.1%; in experiment [6] (setting [10]), 95.1%. Also, in experiment [2], the Her2 level is 87.5% (inactive). In addition, the differential viability (reversal) in experiment [6] (H69AR cells + 2 uM doxorubicin) was -0.09% (inactive). Further, the results for the inhibition in experiment [7] and in experiment [8] were -6.44% (inactive) and -0.16% (inactive), respectively.
In the case of `CC1(C)Cc2c(c(N3CCOCC3)nc3sc(C#N)c(N)c23)CS1`, the viability is 92% in experiment [1]; 92% (inactive) in experiment [3]; 85.2% (inactive) in experiment [4]; 83.3% (inactive) in experiment [5]; 84.5% in experiment [6] (setting [9]); 83.3% in experiment [6] (setting [10]). The Her2 level in experiment [2] is 122% (inactive). Besides, the differential viability (reversal) in experiment [6] (H69AR cells + 2 uM doxorubicin) is -1.22% (inactive). Also, the figures for the inhibition in experiment [7] and in experiment [8] were 0.9% (inactive) and -8.67% (inactive), respectively.
As to `CCn1ncc(Cl)c1C(=O)Nc1ccncc1`, the viability in experiment [1] was 114%; in experiment [3], 114% (inactive); in experiment [4], 97.5% (inactive); in experiment [5] it was 98.6% (inactive); in experiment [6] (setting [9]), 83.7%; in experiment [6] (setting [10]) it was 98.6%. Moreover, the Her2 level in experiment [2] was 94.5% (inactive). Moreover, the differential viability (reversal) in experiment [6] (H69AR cells + 2 uM doxorubicin) is 14.8% (inactive). The inhibition in experiment [7] is -4.4% (inactive); in experiment [8], -1.97% (inactive).
`CCOC(=O)N1CCN(C(=O)CSc2ncnc3ccccc23)CC1`: the viability in experiment [1] is 92%; in experiment [3], 92% (inactive); in experiment [4], 87.2% (inactive); in experiment [5], 89.1% (inactive); in experiment [6] (setting [9]) it was 74.1%; in experiment [6] (setting [10]), 89.1%. The Her2 level in experiment [2] was 96% (inactive). Moreover, in experiment [6] (H69AR cells + 2 uM doxorubicin), the differential viability (reversal) is 14.9% (inactive). The inhibition in experiment [7] was -1.33% (inactive); in experiment [8], 0.33% (inactive).
As for `CC(C)OC(=O)C(CC(=O)O)NCc1ccccc1` (stereo not given), the viability in experiment [1] is 98%; in experiment [3] it was 98% (inactive); in experiment [4], 97.5% (inactive); in experiment [5] it was 91.6% (inactive); in experiment [6] (setting [9]), 88%; in experiment [6] (setting [10]) it was 91.6%. In addition, the Her2 level in experiment [2] was 91.5% (inactive). Also, the differential viability (reversal) in experiment [6] (H69AR cells + 2 uM doxorubicin) was 3.69% (inactive). Also, the inhibition in experiment [7] was -2.63% (inactive); in experiment [8], -1.29% (inactive).
Take `Cc1cc2c(c(=O)o1)C(Cc1ccccc1)C(C#N)=C(N)O2` (stereo not given): the viability in experiment [1] was 94%; in experiment [3], 94% (inactive); in experiment [4], 87.2% (inactive); in experiment [5], 98.7% (inactive); in experiment [6] (setting [9]) it was 77.2%; in experiment [6] (setting [10]) it was 98.7%. In experiment [2], the Her2 level is 96% (inactive). In experiment [6] (H69AR cells + 2 uM doxorubicin), the differential viability (reversal) was 21.6% (inactive). Besides, the inhibition in experiment [7] is 1.45% (inactive); in experiment [8], 1.8% (inactive).
As for `CCN(Cc1nc2ccccc2c(=O)[nH]1)Cc1nc2cc(OC)c(OC)cc2c(=O)[nH]1`, the viability is 88.5% in experiment [1]; 88.5% (inactive) in experiment [3]; 99.5% (inactive) in experiment [4]; 89.8% (inactive) in experiment [5]; 92.1% in experiment [6] (setting [9]); 89.8% in experiment [6] (setting [10]). In experiment [2], the Her2 level was 114% (inactive). Also, the differential viability (reversal) in experiment [6] (H69AR cells + 2 uM doxorubicin) is -2.33% (inactive). For the same compound, the results for the inhibition in experiment [7] and in experiment [8] were 0.54% (inactive) and 9.83% (inactive), respectively.
As for `O=C(Cn1nnc(-c2cc(Cl)ccc2-n2cnnn2)n1)N1CCCc2ccccc21`, the viability in experiment [1] was 116%; in experiment [3] it was 116% (inactive); in experiment [4], 95.7% (inactive); in experiment [5], 96.4% (inactive); in experiment [6] (setting [9]) it was 87%; in experiment [6] (setting [10]) it was 96.4%. Moreover, in experiment [2], the Her2 level was 99.5% (inactive). Further, the differential viability (reversal) in experiment [6] (H69AR cells + 2 uM doxorubicin) is 9.45% (inactive). Besides, the inhibition in experiment [7] is -2.47% (inactive); in experiment [8], 10.8% (inactive).
Regarding `CCN(C1CCCCC1)S(=O)(=O)c1ccc(OC)c(C)c1`, the viability in experiment [1] is 99%; in experiment [3], 99% (inactive); in experiment [4], 91.5% (inactive); in experiment [5], 93.1% (inactive); in experiment [6] (setting [9]), 77.4%; in experiment [6] (setting [10]), 93.1%. Moreover, the Her2 level in experiment [2] is 108% (inactive). Besides, the differential viability (reversal) in experiment [6] (H69AR cells + 2 uM doxorubicin) is 15.7% (inactive). Moreover, the inhibition in experiment [7] is -7.92% (inactive); in experiment [8] it was -13% (inactive).
In the case of `CCn1c(=O)n(CC(=O)Nc2cc(OC)ccc2OC)c(=O)c2ccccc21`, the viability is 110% in experiment [1]; 110% (inactive) in experiment [3]; 86% (inactive) in experiment [4]; 87.4% (inactive) in experiment [5]; 69.7% in experiment [6] (setting [9]); 87.4% in experiment [6] (setting [10]). The Her2 level in experiment [2] was 77% (inactive). Further, the differential viability (reversal) in experiment [6] (H69AR cells + 2 uM doxorubicin) was 17.7% (inactive). Besides, the inhibition in experiment [7] is -0.66% (inactive); in experiment [8] it was -0.32% (inactive).
In the case of `Cc1nc(N2CCOCC2)[nH]c(=O)c1CCC(C)C`, the viability in experiment [1] is 120%; in experiment [3], 120% (inactive); in experiment [4] it was 87.7% (inactive); in experiment [5] it was 91.9% (inactive); in experiment [6] (setting [9]), 91%; in experiment [6] (setting [10]) it was 91.9%. Also, the Her2 level in experiment [2] was 82% (inactive). Besides, in experiment [6] (H69AR cells + 2 uM doxorubicin), the differential viability (reversal) was 0.88% (inactive). For the same compound, the results for the inhibition in experiment [7] and in experiment [8] were -1.58% (inactive) and 1.11% (inactive), respectively.
For the compound `Cc1nc2sc(C(c3ccccc3)N3CCN(c4ccccc4F)CC3)c(O)n2n1` (stereo not given), the viability in experiment [1] was 91.5%; in experiment [3], 91.5% (inactive); in experiment [4], 97.6% (inactive); in experiment [5], 100% (inactive); in experiment [6] (setting [9]) it was 98.1%; in experiment [6] (setting [10]) it was 100%. For the same compound, in experiment [2], the Her2 level is 93.5% (inactive). Also, in experiment [6] (H69AR cells + 2 uM doxorubicin), the differential viability (reversal) is 2.07% (inactive). Moreover, the inhibition in experiment [7] is 0% (inactive); in experiment [8], -7.7% (inactive).
For the compound `COCCNS(=O)(=O)c1cc(F)ccc1OC`, the viability is 90% in experiment [1]; 90% (inactive) in experiment [3]; 95.1% (inactive) in experiment [4]; 103% (inactive) in experiment [5]; 97.6% in experiment [6] (setting [9]); 103% in experiment [6] (setting [10]). Moreover, in experiment [2], the Her2 level was 99.5% (inactive). The differential viability (reversal) in experiment [6] (H69AR cells + 2 uM doxorubicin) was 5.13% (inactive). In addition, the inhibition was -4.32% (inactive) in experiment [7] and -5.74% (inactive) in experiment [8].
With `O=C(Nc1ccc(Cc2ccc(NC(=O)N3CCOCC3)cc2)cc1)N1CCOCC1`, the viability was 97% in experiment [1]; 97% (inactive) in experiment [3]; 90.1% (inactive) in experiment [4]; 98.5% (inactive) in experiment [5]; 82.8% in experiment [6] (setting [9]); 98.5% in experiment [6] (setting [10]). Besides, the Her2 level in experiment [2] was 94% (inactive). The differential viability (reversal) in experiment [6] (H69AR cells + 2 uM doxorubicin) is 15.7% (inactive). In addition, the inhibition in experiment [7] was -4.87% (inactive); in experiment [8], -1.17% (inactive).
